The array DNA melting data of Ke et al. (doi:10.1101/2024.01.08.574731)

Columns and labels:
[1] = melting temperature; fluorescence melt of hairpins on a sequencing array, two-state fit, raised by 9.35 °C to match UV melts; conditions: sodium 0.088 M
In short: (§1)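 In 50 mM Na-HEPES pH 8.0 containing 25 mM NaCl, hairpins from the library on a sequenced MiSeq flow cell were imaged for Cy3 fluorescence at 2.5 °C steps up to 60 °C, with Cy3 and quencher oligos annealed. After normalisation to pre-quench Cy3 and to control constructs, two-state fits with bootstrapping gave melting temperature and folding enthalpy. Four replicates were combined by inverse-variance weighting, and fitted temperatures were shifted up by 9.35 °C to match UV melts.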

[2] = folding enthalpy; higher = less favourable; fluorescence melt of hairpins on a sequencing array, two-state fit; conditions: sodium 0.088 M
In short: as §1

Sequence | Tm [1] [°C] | folding enthalpy [2] [kcal/mol]
GCCTGGCGAAAGCAAAGC ((.(.((....)).).)) | 31.6 | -9.2
GTGATAGGAAACTACCAC (((.(((....))).))) | 33.5 | -27.3
GTGAATACGAAAGTACAC (((..(((....)))))) | 27.5 | -12.5
CGGCCCCGGAAACGGCCG (((..(((....)))))) | 54.4 | -31.9
GCTGCGCGAAAGCTTAGC (((..((....))..))) | 39.6 | -20.5
GTACGTCGAAAGACATAC (((.(((....))).))) | 38.4 | -20.1
GCAACCGAAAGGTTTTGC ((((((....)))..))) | 39.9 | -14.4
GTGCCCGAAAGGGCTCAC ((((((....)))..))) | 45.5 | -7.4
GATCCTTCTAAGGATC ((((((....)))))) | 54.4 | -47.8
CTATCGAAAGATAG (((((....))))) | 47.1 | -21.7
GTAGACCGAAAGGTTAC (((.(((....)))))) | 38.5 | -16.7
GCGATGCGAAAGCCTTGC ((.(.((....)).).)) | 36.3 | -25.4
GAGGAGCGAAAGCTCTC (((.(((....)))))) | 48.2 | -9.17
GATCCGGTCCGGATC ((((((...)))))) | 59.8 | -40.6
GATCCTGATAGGATC ((((((...)))))) | 53.2 | -31.6
GAACGCGGAAACACGTTC (((((.(....).))))) | 48.1 | -45.6
ATGGAGAAATCCAT (((((....))))) | 36 | -14.6
GTCGACGAAAGTCCGAC ((((((....))).))) | 51.7 | -21.3
GCTACCGGAAACAGTAGC (((((.(....).))))) | 40.6 | -34.3
GCGGAAGGAAACTTCTGC ((.((((....)))).)) | 51.4 | -44.6
GTAGACCCGAAAGGGTAC (((..(((....)))))) | 32.3 | -9.26
GAGAACGAAAGTTCCCTC ((((((....)))..))) | 38.9 | -14
GTCCGTGGAAACACAGAC (((.(((....))).))) | 40.5 | -28.2
GATCCTCCGAAGGATC ((((((....)))))) | 48.7 | -16.6

Sequence | Tm [1] [°C] | folding enthalpy [2] [kcal/mol]
GCTGACACGAAAGTGAGC (((..(((....)))))) | 40.3 | -18.3
GCTTGGCGAAAGCCCCGC ((..(((....)))..)) | 35.8 | -12
GATCCTGACGAGGATC ((((((....)))))) | 56.9 | -36.4
GAATAGCGAAAGCTGTTC (((.(((....))).))) | 51.5 | -39.9
GAAGGCCGAAAGGCGTTC (((.(((....))).))) | 57 | -26.3
GATCATTGGATGATC ((((((...)))))) | 44.8 | -31.7
GTGAACCGAAAGGTCCAC (((.(((....))).))) | 49.8 | -24.6
GTGGTAGAAATACCAC ((((((....)))))) | 53.6 | -36.1
GATCAGTATTCTGATC ((((((....)))))) | 51 | -39.1
GAAACAGGAAACTGTTCC (.(((((....))))).) | 35.3 | -14.9
GTACGGAAACGTAC (((((....))))) | 53.7 | -32.4
GATGCCGAAAGGCAAATC ((((((....)))..))) | 35.4 | -10.4
GTCAAGAAATTGAC (((((....))))) | 40.8 | -21.6
GTCAACGGAAACGTCGAC (((.(((....))).))) | 44.4 | -33
GATCTGTCCCCAGATC ((((((....)))))) | 47.9 | -37.5
GGATCGGAAACGATCC ((((((....)))))) | 66.2 | -28.6
GTTACCCGAAAGGGAAC (((.(((....)))))) | 43.7 | -17.1
GACGCCGAAAGGCCTGTC ((((((....)))..))) | 35.1 | -13.5
GCAATGCGAAAGCCCTGC (((..((....))..))) | 28.4 | -10.3
GATAGCGGAAACGCCATC (((.(((....))).))) | 35.1 | -15.5
GCATCCTCGAAAGAGTGC (((..(((....)))))) | 33.1 | -19.1
GCGTTGGGAAACCAATGC ((.((((....)))).)) | 54.3 | -43.2
GATTACGAAAGTAAATC ((((((....))).))) | 36 | -19.9
GGATATCGAAAGATTCC (((.(((....)))))) | 39.5 | -25.9

Sequence | Tm [1] [°C] | folding enthalpy [2] [kcal/mol]
GATCCCGAAAGGGAAATC ((((((....)))..))) | 35.1 | -12.1
GCAGCAGGAAACTGCCGC ((.((((....)))).)) | 50.5 | -27.8
TGATCGAAAGATCA (((((....))))) | 51.3 | -21
GCTTACGAAAGTAGAGC ((((((....))).))) | 43.3 | -24.4
GGCCACCGAAAGGTTGCC (((.(((....))).))) | 58.1 | -44.3
GATTGTGAAAACAATC ((((((....)))))) | 51.4 | -35.9
GTGTGTGGAAACACATGC (..((((....))))..) | 49.6 | -18.8
GATCAAAGACTTGATC ((((((....)))))) | 39.2 | -25.1
GTGAGAGGAAACTTTCAC ((((.((....)).)))) | 35.1 | -23.8
GCTGGCGAAAGCCTCAGC ((((((....)))..))) | 46.6 | -14.7
GCCAAGCGAAAGCTTCGC ((.((((....)))).)) | 50.4 | -16.8
GATCATCGGAATGATC ((((((....)))))) | 45.8 | -38.9
GCCCGAGGAAACTCGGAC (.(((((....))))).) | 48.4 | -13.1
GCCTGTGGAAACATGGGC (((..((....))..))) | 47.4 | -29.4
GCGTTGCGAAAGCCACGC ((((.((....)).)))) | 66.6 | -36.6
GCTTTGCGAAAGCGAAGC ((((.((....)).)))) | 66.2 | -37.2
GCTGGGCGAAAGCTAAGC (((..((....))..))) | 53.9 | -22.1
GACACCCCGAAAGGGGTC (((..(((....)))))) | 37.7 | -6.64
GATCATACGAATGATC ((((((....)))))) | 44.7 | -34.4
GCGGTGCGAAAGCCCAGC ((.(.((....)).).)) | 54.2 | -21.6
GATCACGGAAACGCGATC ((((.((....)).)))) | 48.2 | -34.3
GAGTAAGGAAACTTACCC (.(((((....))))).) | 28.4 | -14.6
GCTAACGAAAGTTCAAGC ((((((....)))..))) | 30.9 | -12.5
GAATTCCCGAAAGGGTTC (((..(((....)))))) | 28 | -13

Sequence | Tm [1] [°C] | folding enthalpy [2] [kcal/mol]
GATCTTCCGGAAGATC ((((((....)))))) | 53.1 | -55.2
GTTTTAGAAATAAAAC ((((((....)))))) | 36.7 | -22.3
GAGAACGAAAGTTCCTC ((((((....))).))) | 42.7 | -14.2
GGGACTGAAAAGTCCC ((((((....)))))) | 68.3 | -33.7
GCGGGACCCGC ((((...)))) | 55.9 | -24.5
GATCTCTCCTGAGATC ((((((....)))))) | 55 | -39.3
GATCGTGTTACGATC ((((((...)))))) | 56.9 | -35.6
GGCAATGGAAACATTGCC (((((((....))))))) | 67 | -42.1
TTATGGAAACATAA (((((....))))) | 22.8 | -8.55
GTGATCGAAAGATTTCAC ((((((....)))..))) | 27.6 | -14.3
GAGAAAACGAAAGTTCTC (((..(((....)))))) | 30.8 | -19.4
GATCATCAATATGATC ((((((....)))))) | 45 | -35
CGCGCGGAAACGCCAGCG ((((((....)))..))) | 53.9 | -23
GCGGATCGCCGC ((((....)))) | 55.6 | -19.9
CGGTTGAAAAACCG (((((....))))) | 56.2 | -29.6
GTGGACGAAAGTCACCAC ((((((....)))..))) | 38 | -16.4
GCGTGTTACGC ((((...)))) | 61.6 | -24
GTAGGTGGAAACACCCAC ((.((((....)))).)) | 34.7 | -13.1
GCGACGCGAAAGCCTGGC ((.(.((....)).).)) | 28.1 | -5.89
GCGACCGTCGC ((((...)))) | 45.5 | -26.8
GAAAGGGAAACCTTTC ((((((....)))))) | 47 | -30
